Hits are enriched below; roughly 3.7% of the tested compounds scored in any of these assays.
hERG rescue = compounds protecting human hERG from proarrhythmic drug block; 310,000 tested, 0.51% active; Q12809; activation (rescue from dofetilide block), less the hit threshold, % at 10 µM; CHO-hERG, FluxOR thallium flux, dofetilide IC70 present;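 active means activation above the mean of controls blocked by dofetilide plus 5 SD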;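 further: thallium influx through hERG after potassium depolarization seen as dye fluorescence rise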
Target sequence (Q12809 whole entry, looked up): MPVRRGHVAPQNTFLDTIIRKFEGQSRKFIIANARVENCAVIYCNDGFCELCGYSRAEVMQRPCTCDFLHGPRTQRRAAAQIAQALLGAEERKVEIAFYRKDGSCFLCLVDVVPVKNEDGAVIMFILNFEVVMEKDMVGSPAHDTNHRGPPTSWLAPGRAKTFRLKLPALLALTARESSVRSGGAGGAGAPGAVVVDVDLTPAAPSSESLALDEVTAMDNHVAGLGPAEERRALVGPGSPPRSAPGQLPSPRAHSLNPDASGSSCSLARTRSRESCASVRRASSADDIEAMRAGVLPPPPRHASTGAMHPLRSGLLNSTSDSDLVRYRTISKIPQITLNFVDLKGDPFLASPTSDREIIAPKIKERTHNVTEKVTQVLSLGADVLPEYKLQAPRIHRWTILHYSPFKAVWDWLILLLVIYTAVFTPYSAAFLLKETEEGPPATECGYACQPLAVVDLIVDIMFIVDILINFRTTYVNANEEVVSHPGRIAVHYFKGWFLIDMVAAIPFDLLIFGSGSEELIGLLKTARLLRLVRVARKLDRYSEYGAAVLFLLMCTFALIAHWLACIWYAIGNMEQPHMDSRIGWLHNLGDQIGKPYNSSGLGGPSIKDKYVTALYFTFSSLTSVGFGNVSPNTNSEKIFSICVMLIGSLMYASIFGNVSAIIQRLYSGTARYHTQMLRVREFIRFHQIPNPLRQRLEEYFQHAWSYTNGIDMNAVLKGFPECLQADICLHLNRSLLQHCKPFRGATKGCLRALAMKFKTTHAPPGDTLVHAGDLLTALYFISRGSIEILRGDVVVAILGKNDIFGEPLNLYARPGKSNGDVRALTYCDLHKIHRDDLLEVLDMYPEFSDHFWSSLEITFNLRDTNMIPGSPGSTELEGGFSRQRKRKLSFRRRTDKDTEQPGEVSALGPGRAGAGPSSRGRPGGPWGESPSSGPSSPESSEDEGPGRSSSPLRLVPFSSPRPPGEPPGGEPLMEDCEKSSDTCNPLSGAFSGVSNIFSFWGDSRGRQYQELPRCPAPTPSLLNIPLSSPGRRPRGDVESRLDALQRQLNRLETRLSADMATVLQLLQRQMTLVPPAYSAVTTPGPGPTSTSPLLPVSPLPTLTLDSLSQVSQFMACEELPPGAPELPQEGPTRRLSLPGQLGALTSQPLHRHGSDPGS
Kir21 inh = blocks the mouse Kir2.1 inward-rectifier potassium channel | HEK293-Kir2.1, FluxOR thallium flux fluorescence; active compounds read low | AID 1672 | 310,000 tested, 0.85% active | B-score at 10 µM | P35561;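 active means fluorescence ratio B-score at or below minus 3 SD of library scores, with starting-brightness B-score within 2 SD, cut at about -4.2 in these data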;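 further: channel flux triggered by added potassium and thallium sulfate stimulus; B-score of peak minus minimum fluorescence over baseline after thallium stimulus; more negative B-score means stronger Kir2.1 block with less thallium influx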
KCNK3 inh = human KCNK3 channel inhibition, primary screen. 340,000 tested, 0.84% active. O14649. B-score at 10 µM. CHO-KCNK3 thallium flux, FluxOR fluorescence; active compounds read low;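 active means B-score under library mean minus 4 SD, starting fluorescence ratio at most library mean plus 5 SD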;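 further: more negative B-score means stronger inhibition of thallium flux through KCNK3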
KCNQ1 inh = blocks the human KCNQ1 potassium channel | CHO-K1 KCNQ1, FluxOR thallium flux fluorescence; active compounds read high | 310,000 tested, 1.3% active | P51787 | B-score at 10 µM;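 active means compounds whose thallium flux B-score, printed positive for inhibition, exceeds three library SD while starting fluorescence stays within three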;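 further: channel opened by potassium depolarization with thallium stimulus after 20 min compound exposure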
KCNK9 inh = inhibitors of human KCNK9 two-pore domain potassium channel; Q9NPC2; HEK293 KCNK9, FluxOR thallium flux fluorescence; active compounds read low; B-score at 10 µM; 310,000 tested, 1.2% active; AID 488922;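 active means ratio B-score over 3 SD below the library mean, with starting fluorescence within 5 SD of its mean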;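 further: negative B-score means less thallium flux so channel inhibition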
KCNQ1 act = potentiators or activators of human KCNQ1 potassium channel. P51787. CHO-K1 KCNQ1, thallium flux FluxOR fluorescence; active compounds read high. B-score at 10 µM. 310,000 tested, 0.35% active. AID 2648;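 active means fluorescence ratio B-score, a plate-corrected score, at least three library SD, with initial intensity B-score within 5 SD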
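Medium – assay buffer, equal DMSO in all wells · Material – CHO-K1 cell line with stable KCNQ1 potassium channel expression · Signal – kinetic FluxOR thallium fluorescence, 10-s 1-Hz baseline, 110-s post-stimulus read · Compound – single concentration per compound, DMSO matched to controls · Schedule – 37 °C overnight plating, 90-min dark dye load, 20-min compound pretreatment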
KCNK9 inh conf = confirmation of human KCNK9 potassium channel inhibitors | 4,900 tested, 43% active | AID 492992 | inhibition, % at 10 µM | shares compounds with KCNK9 inh | HEK293 KCNK9 cells, FluxOR thallium flux fluorescence;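 active means thallium signal inhibited by more than 5 SD of the compound-free buffer control wells, on both duplicate plates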;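 further: 0% = assay buffer control wells without compound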
Kir21 sel = selectivity of KCNK9 modulators against mouse Kir2.1 | Kir2.1 cells, FluxOR thallium flux fluorescence | inhibition, % at 10 µM | 4,900 tested, 4% active | shares compounds with KCNK9 inh | AID 492993;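 active means thallium signal drop more than 5 SD beyond the mean of the no-compound control wells, seen in both duplicate plates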;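 further: signal is fluorescence rise after thallium addition divided by baseline fluorescence; plate controls were assay buffer only for no effect and full block by chlorpromazine control for full effect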
HEK293 Tl ctr = second counter-screen for KCNK9 modulators: effect in non-induced cells. non-induced KCNK9-HEK293, FluxOR thallium flux. 4,900 tested, 40% active. shares compounds with KCNK9 inh. inhibition, % at 10 µM;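 active means thallium signal drop beyond 5 SD of the untreated control mean, on both duplicate plates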;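 further: plate controls were buffer only IC0 wells for no effect and SID17386958 at its maximal inhibitory level for full effect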
Numbers without * were called inactive; i = inactive; nt = not tested or not shown.

SMILES	hERG rescue	Kir21 inh	KCNK3 inh	KCNQ1 inh	KCNK9 inh	KCNQ1 act	KCNK9 inh conf	Kir21 sel	HEK293 Tl ctr
CC1=CC(C/C(C)=C/COc2ccc3ccc(=O)oc3c2)OC1=O (stereo not drawn)	-10	0.12	i	i	i	i	nt	nt	nt
CCOc1ccc(N(CC(=O)NCCc2ccc(Cl)cc2)S(=O)(=O)c2c(C)[nH]c(=O)[nH]c2=O)cc1	-3	0	i	i	i	i	nt	nt	nt
Cc1ccc(OCc2nc(C#N)c(N3CCCCC3)o2)cc1	-11	-2.5	i	i	i	i	nt	nt	nt
CCn1nc(C)c(CNC(=O)c2cc(COc3ccc(C)nc3)on2)c1C	-7	1.8	i	i	i	i	nt	nt	nt
O=C(Nc1ccc(C(F)(F)F)cc1)c1ccccc1Br	-5	-1.6	i	i	i	i	nt	nt	nt
O=C(CN(c1cccc(C(F)(F)F)c1)S(=O)(=O)c1ccc(Cl)c([N+](=O)[O-])c1)NCc1ccccc1Cl	-8	0.08	i	i	-8.3*	i	42%*	i	36%*
Cc1cc(C)nc(SCc2nnc(SCc3ccccc3Cl)o2)n1	-12	-2	i	i	-8.5*	i	47%*	i	i
CCOC(=O)/C(=N\Nc1cc(C(F)(F)F)ccc1Cl)N(CC)CC	-5	-0.88	i	i	-13*	i	54%*	i	42%*
CCOc1ccccc1N1CCN(C(=O)c2cc3cc(OC)ccc3[nH]2)CC1	-4	0.3	i	i	i	i	i	i	i
Cc1ccc(C(=O)NCCSc2ccc(Cl)cc2)cc1S(=O)(=O)Nc1ccccc1	-7	0.39	i	i	i	i	i	i	i
CC(=O)NNC(=O)c1sc(=S)n2c1[nH]c(=O)c1sccc12	-10	0.06	i	i	i	i	nt	nt	nt
COc1ccc(OC)c(Nc2nc(-c3sc(NC(=O)CC(C)C)nc3C)cs2)c1	-8	0.64	i	i	-16*	i	40%*	i	32%*
O=S(=O)(c1ccc(Oc2ccc(Br)cc2)cc1)N1CCOCC1	-13	0.43	i	i	i	i	i	i	i
COC(=O)C(Cc1ccc(OC(=O)c2ccc(C(F)(F)F)cc2)cc1)N1Cc2ccccc2C1=O (stereo not drawn)	-10	2.1	i	6*	i	i	i	i	i
CCN(CC)c1ccc(C(=O)OCC(=O)Nc2cc(C)on2)cc1	nt	nt	i	nt	nt	nt	nt	nt	nt
CCOC(=O)C(Oc1ccc2c(-c3ccccc3)cc(=O)oc2c1C)c1ccccc1 (stereo not drawn)	-14	-0.38	i	i	i	i	nt	nt	nt
O=C(CSc1nc2ccc(Nc3nc(N4CCOCC4)nc(N4CCOCC4)n3)cc2s1)Nc1ccccc1F	-9	1	i	i	i	i	nt	nt	nt
O=P(COCCOCCOCCOCP(=O)(c1ccccc1)c1ccccc1)(c1ccccc1)c1ccccc1	-13	-3	i	i	i	i	nt	nt	nt
c1ccc(Oc2nc(N3CCOCC3)nc(N3CCOCC3)n2)cc1	-13	0.86	i	i	i	i	nt	nt	nt
Cc1nn(Cc2ccccc2)c(=O)n1N(C)c1ncc(C(F)(F)F)cc1Cl	-4	-0.16	i	i	i	i	i	i	i
C=C(C)Cn1c(CCNC(=O)C(C)C)nc2ccccc21	-13	0	i	i	i	i	i	i	i
CCOC(=O)C1CCCN(C(=O)c2ccc(Cl)c(S(=O)(=O)N3CCCCC3)c2)C1 (stereo not drawn)	-7	-1.3	i	i	i	i	i	i	i
CCN1CCN(C(=S)Nc2sc(C)c(-c3ccccc3)c2C(=O)OC)CC1	-6	-0.9	i	6*	i	i	i	i	i
C[C@@H]1CN([C@@H](C)CO)C(=O)c2cccc(NC(=O)C3CCOCC3)c2O[C@H]1CN(C)S(=O)(=O)c1ccc(Cl)cc1	nt	nt	i	nt	nt	nt	nt	nt	nt
Cc1cccc(C)c1NC(=O)CN(C)C(=O)[C@H](C)NC(=O)c1ccco1	nt	nt	i	nt	nt	nt	nt	nt	nt
SMILES	hERG rescue	Kir21 inh	KCNK3 inh	KCNQ1 inh	KCNK9 inh	KCNQ1 act	KCNK9 inh conf	Kir21 sel	HEK293 Tl ctr
CCOC(=O)N1CCN(C(=O)C2CC(=O)N(c3ccc(C)cc3)C2)CC1 (stereo not drawn)	-14	0.83	i	i	i	i	nt	nt	nt
C=CCSc1nc2sc3c(c2c(=O)n1CC)CCc1ccccc1-3	0	-0.7	i	i	i	i	i	i	i
COc1cc2c(-c3ccc4[nH]ccc4c3)c(-c3ccc(C#N)cc3)oc(=O)c2cc1OC	nt	nt	i	nt	nt	nt	nt	nt	nt
CSc1cccc(NC(=S)N2CCC(c3ccccc3)C2)c1 (stereo not drawn)	-7	0.31	i	i	i	i	i	i	i
Cc1nc(C(=O)N2CCCC(Nc3ccc(C)c(C)c3)C2)cs1 (stereo not drawn)	-9	0.13	i	i	i	i	nt	nt	nt
CC(=O)N(CCC(c1ccco1)C(C)C)Cc1ccc(OC(C)C)cc1 (stereo not drawn)	-16	-3	i	i	-16*	i	37%*	i	43%*
CCc1nc(Sc2nnnn2-c2ccccc2)c2c3c(sc2n1)CCCC3	-5	-1.5	i	i	i	i	i	i	i
COc1ccc2c(c1)-c1nc(NC(=O)c3ccco3)sc1CC2	-8	0.71	i	i	-11*	i	48%*	i	i
COc1cccc(NC(=S)N(CCCN2CCOCC2)C(C)c2cc3cccc(OC)c3o2)c1 (stereo not drawn)	-9	1.4	i	i	i	i	nt	nt	nt
O=C(COC(=O)CNC(=O)C1CCCCC1)Nc1ccccc1Cl	nt	nt	i	nt	nt	nt	nt	nt	nt
Cc1cc(C)c(CN2CCCC(CNC(=O)c3ccc(F)cc3)C2)c(-n2cccn2)c1 (stereo not drawn)	-25	-2	i	i	i	i	nt	nt	nt
COc1ccc(C(=O)Oc2cc(/C=N/NS(=O)(=O)c3ccccc3)ccc2OC)cc1	-4	1.1	i	i	i	i	nt	nt	nt
Cc1cccc(N2CCN(S(=O)(=O)c3ccc4c(c3)CCCN4C(=O)C3CCC3)CC2)c1C	-9	-0.84	i	i	i	i	i	i	i

Source: PubChem BioAssay
